{"source": "ChEMBL document CHEMBL5661979", "about": "“Pharmacological inhibition of BMK1 suppresses tumor growth through promyelocytic leukemia protein” (Cancer Cell, 2010)", "key": {"[1]": {"target": "Serine/threonine-protein kinase LATS1 (Homo sapiens, UniProt O95835)", "assay": "Inhibition of LATS1 in human HeLa cells lysate pre incubated for 15 mins followed by ATP acyl phosphate probe addition and measured after 10 mins by LC-MS/MS analysis", "format": "subcellular"}, "[2]": {"target": "T1, Mitogen-activated protein kinase kinase kinase 20 (Homo sapiens, UniProt Q9NYL2)", "assay": "Inhibition of ZAK in human HeLa cells lysate pre incubated for 15 mins followed by ATP acyl phosphate probe addition and measured after 10 mins by LC-MS/MS analysis", "format": "subcellular"}, "[3]": {"target": "Epidermal growth factor receptor (Homo sapiens, UniProt P00533)", "assay": "Inhibition of EGFR in human HeLa cells lysate pre incubated for 15 mins followed by ADP acyl phosphate probe addition and measured after 10 mins by LC-MS/MS analysis", "format": "subcellular"}, "[4]": {"target": "Dual specificity mitogen-activated protein kinase kinase 3 (Homo sapiens, UniProt P46734)", "sequence (P46734 whole entry)": "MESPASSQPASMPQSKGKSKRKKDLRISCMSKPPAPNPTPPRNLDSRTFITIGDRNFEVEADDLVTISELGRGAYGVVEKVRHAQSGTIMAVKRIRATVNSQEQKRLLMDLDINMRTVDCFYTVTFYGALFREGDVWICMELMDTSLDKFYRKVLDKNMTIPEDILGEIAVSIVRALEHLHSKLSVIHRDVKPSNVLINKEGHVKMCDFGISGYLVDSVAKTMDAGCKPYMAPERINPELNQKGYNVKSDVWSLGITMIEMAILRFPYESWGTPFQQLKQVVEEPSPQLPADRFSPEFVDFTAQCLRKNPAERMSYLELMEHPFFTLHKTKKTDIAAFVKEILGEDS", "assay": "Inhibition of MAP2K3 in human HeLa cells lysate pre incubated for 15 mins followed by ADP acyl phosphate probe addition and measured after 10 mins by LC-MS/MS analysis", "format": "subcellular"}, "[5]": {"target": "Ribosomal protein S6 kinase alpha-1 (Homo sapiens, UniProt Q15418)", "sequence (Q15418 whole entry, the tested form may be a part)": "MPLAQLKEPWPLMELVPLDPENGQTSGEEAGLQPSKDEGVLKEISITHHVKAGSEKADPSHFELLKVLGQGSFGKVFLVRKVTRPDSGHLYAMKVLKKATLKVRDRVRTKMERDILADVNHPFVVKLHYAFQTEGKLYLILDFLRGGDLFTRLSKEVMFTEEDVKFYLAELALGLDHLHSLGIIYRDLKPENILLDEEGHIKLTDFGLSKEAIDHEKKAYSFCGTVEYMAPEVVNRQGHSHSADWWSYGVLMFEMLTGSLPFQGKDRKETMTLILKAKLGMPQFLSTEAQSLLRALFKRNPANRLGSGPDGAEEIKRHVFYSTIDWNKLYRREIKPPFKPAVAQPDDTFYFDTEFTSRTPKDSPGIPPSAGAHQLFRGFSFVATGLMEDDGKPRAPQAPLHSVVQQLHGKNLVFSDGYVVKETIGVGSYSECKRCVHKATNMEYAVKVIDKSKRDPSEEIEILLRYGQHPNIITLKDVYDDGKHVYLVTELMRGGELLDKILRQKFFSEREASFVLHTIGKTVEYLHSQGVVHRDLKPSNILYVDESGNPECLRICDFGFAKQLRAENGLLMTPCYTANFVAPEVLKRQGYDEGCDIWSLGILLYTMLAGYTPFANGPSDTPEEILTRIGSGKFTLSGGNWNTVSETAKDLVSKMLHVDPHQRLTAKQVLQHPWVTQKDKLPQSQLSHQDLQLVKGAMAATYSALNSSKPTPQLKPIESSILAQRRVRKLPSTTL", "assay": "Inhibition of RSK1 domain 2 K1 site in human HeLa cells lysate at 2 uM pre incubated for 15 mins followed by ADP acyl phosphate probe addition and measured after 10 mins by LC-MS/MS analysis relative to control", "format": "subcellular", "settings": "time 25.0 min"}, "[6]": {"target": "T2, EKC/KEOPS complex subunit TP53RK (Homo sapiens) (UniProt Q96S44)", "T2 sequence (whole entry)": "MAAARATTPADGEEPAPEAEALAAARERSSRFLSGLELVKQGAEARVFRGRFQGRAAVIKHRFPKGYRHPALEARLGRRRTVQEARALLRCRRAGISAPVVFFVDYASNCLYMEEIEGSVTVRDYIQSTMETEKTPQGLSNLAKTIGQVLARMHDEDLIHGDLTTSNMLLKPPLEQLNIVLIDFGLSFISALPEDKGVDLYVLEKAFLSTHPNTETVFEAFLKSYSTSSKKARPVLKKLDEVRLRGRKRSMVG", "assay": "Inhibition of PRPK in human HeLa cells lysate at 2 uM pre incubated for 15 mins followed by ADP acyl phosphate probe addition and measured after 10 mins by LC-MS/MS analysis relative to control", "format": "subcellular", "settings": "time 25.0 min"}, "[7]": {"target": "T3, Phosphatidylinositol 5-phosphate 4-kinase type-2 alpha (Homo sapiens) (UniProt P48426)", "T3 sequence (whole entry)": "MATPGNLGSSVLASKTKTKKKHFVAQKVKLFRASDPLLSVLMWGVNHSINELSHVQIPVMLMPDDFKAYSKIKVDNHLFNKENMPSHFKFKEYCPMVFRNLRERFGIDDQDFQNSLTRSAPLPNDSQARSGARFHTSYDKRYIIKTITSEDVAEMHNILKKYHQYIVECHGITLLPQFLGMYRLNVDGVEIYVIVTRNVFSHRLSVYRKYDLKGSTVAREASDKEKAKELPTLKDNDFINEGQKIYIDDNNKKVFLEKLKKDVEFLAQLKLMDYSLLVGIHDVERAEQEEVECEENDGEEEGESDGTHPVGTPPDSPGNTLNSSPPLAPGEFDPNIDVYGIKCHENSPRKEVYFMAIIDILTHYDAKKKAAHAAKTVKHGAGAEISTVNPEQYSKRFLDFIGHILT", "assay": "Inhibition of PIP5K2A LIP site in human HeLa cells lysate at 2 uM pre incubated for 15 mins followed by ADP acyl phosphate probe addition and measured after 10 mins by LC-MS/MS analysis relative to control", "format": "subcellular", "settings": "time 25.0 min"}, "[8]": {"target": "p38 delta/gamma (Homo sapiens) (UniProt O15264+P53778)", "assay": "Inhibition of p38d/p38g in human HeLa cells lysate at 50 uM pre incubated for 15 mins followed by ATP acyl phosphate probe addition and measured after 10 mins by LC-MS/MS analysis relative to control", "format": "subcellular", "settings": "time 25.0 min"}, "[9]": {"assay": "Inhibition of PKD1/2 in human HeLa cells lysate at 50 uM pre incubated for 15 mins followed by ATP acyl phosphate probe addition and measured after 10 mins by LC-MS/MS analysis relative to control", "settings": "25 min, condition cancer"}, "[10]": {"target": "T4, Serine/threonine-protein kinase A-Raf (Homo sapiens) (UniProt P10398)", "T4 sequence (whole entry)": "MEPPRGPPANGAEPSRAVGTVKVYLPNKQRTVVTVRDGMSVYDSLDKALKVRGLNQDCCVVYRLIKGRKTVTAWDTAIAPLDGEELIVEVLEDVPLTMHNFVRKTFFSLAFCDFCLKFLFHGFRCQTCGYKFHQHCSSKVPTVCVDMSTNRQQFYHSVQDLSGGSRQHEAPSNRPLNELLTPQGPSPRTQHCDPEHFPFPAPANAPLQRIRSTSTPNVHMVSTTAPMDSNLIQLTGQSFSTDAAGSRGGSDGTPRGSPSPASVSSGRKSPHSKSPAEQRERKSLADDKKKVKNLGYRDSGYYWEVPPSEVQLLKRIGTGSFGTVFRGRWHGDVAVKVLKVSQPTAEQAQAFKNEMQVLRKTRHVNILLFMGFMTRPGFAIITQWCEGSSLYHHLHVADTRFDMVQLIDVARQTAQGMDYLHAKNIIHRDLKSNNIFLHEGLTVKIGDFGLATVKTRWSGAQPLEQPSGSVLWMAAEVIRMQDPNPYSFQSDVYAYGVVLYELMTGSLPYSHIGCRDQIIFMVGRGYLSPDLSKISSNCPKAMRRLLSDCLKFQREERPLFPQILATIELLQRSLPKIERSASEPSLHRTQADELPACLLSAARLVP", "assay": "Inhibition of ARAF in human HeLa cells lysate at 10 uM pre incubated for 15 mins followed by ATP acyl phosphate probe addition and measured after 10 mins by LC-MS/MS analysis relative to control", "format": "subcellular", "settings": "time 25.0 min", "procedure,_shortened": "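KiNativ-type profiling in HeLa lysate (5 mg/mL total protein). Lysate preincubated 15 min with inhibitor at 50, 10, 2, 0.8 or 0 μM, then ATP or ADP acylphosphate probe added (5 μM final) for 10 min. Reaction stopped with urea and analysed by targeted MS, using up to four fragment ions per kinase peptide-probe conjugate. % inhibition calculated against untreated lysate. Duplicate reactions.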"}, "[11]": {"target": "Serine/threonine-protein kinase SMG1 (Homo sapiens, UniProt Q96Q15)", "sequence (Q96Q15 whole entry)": "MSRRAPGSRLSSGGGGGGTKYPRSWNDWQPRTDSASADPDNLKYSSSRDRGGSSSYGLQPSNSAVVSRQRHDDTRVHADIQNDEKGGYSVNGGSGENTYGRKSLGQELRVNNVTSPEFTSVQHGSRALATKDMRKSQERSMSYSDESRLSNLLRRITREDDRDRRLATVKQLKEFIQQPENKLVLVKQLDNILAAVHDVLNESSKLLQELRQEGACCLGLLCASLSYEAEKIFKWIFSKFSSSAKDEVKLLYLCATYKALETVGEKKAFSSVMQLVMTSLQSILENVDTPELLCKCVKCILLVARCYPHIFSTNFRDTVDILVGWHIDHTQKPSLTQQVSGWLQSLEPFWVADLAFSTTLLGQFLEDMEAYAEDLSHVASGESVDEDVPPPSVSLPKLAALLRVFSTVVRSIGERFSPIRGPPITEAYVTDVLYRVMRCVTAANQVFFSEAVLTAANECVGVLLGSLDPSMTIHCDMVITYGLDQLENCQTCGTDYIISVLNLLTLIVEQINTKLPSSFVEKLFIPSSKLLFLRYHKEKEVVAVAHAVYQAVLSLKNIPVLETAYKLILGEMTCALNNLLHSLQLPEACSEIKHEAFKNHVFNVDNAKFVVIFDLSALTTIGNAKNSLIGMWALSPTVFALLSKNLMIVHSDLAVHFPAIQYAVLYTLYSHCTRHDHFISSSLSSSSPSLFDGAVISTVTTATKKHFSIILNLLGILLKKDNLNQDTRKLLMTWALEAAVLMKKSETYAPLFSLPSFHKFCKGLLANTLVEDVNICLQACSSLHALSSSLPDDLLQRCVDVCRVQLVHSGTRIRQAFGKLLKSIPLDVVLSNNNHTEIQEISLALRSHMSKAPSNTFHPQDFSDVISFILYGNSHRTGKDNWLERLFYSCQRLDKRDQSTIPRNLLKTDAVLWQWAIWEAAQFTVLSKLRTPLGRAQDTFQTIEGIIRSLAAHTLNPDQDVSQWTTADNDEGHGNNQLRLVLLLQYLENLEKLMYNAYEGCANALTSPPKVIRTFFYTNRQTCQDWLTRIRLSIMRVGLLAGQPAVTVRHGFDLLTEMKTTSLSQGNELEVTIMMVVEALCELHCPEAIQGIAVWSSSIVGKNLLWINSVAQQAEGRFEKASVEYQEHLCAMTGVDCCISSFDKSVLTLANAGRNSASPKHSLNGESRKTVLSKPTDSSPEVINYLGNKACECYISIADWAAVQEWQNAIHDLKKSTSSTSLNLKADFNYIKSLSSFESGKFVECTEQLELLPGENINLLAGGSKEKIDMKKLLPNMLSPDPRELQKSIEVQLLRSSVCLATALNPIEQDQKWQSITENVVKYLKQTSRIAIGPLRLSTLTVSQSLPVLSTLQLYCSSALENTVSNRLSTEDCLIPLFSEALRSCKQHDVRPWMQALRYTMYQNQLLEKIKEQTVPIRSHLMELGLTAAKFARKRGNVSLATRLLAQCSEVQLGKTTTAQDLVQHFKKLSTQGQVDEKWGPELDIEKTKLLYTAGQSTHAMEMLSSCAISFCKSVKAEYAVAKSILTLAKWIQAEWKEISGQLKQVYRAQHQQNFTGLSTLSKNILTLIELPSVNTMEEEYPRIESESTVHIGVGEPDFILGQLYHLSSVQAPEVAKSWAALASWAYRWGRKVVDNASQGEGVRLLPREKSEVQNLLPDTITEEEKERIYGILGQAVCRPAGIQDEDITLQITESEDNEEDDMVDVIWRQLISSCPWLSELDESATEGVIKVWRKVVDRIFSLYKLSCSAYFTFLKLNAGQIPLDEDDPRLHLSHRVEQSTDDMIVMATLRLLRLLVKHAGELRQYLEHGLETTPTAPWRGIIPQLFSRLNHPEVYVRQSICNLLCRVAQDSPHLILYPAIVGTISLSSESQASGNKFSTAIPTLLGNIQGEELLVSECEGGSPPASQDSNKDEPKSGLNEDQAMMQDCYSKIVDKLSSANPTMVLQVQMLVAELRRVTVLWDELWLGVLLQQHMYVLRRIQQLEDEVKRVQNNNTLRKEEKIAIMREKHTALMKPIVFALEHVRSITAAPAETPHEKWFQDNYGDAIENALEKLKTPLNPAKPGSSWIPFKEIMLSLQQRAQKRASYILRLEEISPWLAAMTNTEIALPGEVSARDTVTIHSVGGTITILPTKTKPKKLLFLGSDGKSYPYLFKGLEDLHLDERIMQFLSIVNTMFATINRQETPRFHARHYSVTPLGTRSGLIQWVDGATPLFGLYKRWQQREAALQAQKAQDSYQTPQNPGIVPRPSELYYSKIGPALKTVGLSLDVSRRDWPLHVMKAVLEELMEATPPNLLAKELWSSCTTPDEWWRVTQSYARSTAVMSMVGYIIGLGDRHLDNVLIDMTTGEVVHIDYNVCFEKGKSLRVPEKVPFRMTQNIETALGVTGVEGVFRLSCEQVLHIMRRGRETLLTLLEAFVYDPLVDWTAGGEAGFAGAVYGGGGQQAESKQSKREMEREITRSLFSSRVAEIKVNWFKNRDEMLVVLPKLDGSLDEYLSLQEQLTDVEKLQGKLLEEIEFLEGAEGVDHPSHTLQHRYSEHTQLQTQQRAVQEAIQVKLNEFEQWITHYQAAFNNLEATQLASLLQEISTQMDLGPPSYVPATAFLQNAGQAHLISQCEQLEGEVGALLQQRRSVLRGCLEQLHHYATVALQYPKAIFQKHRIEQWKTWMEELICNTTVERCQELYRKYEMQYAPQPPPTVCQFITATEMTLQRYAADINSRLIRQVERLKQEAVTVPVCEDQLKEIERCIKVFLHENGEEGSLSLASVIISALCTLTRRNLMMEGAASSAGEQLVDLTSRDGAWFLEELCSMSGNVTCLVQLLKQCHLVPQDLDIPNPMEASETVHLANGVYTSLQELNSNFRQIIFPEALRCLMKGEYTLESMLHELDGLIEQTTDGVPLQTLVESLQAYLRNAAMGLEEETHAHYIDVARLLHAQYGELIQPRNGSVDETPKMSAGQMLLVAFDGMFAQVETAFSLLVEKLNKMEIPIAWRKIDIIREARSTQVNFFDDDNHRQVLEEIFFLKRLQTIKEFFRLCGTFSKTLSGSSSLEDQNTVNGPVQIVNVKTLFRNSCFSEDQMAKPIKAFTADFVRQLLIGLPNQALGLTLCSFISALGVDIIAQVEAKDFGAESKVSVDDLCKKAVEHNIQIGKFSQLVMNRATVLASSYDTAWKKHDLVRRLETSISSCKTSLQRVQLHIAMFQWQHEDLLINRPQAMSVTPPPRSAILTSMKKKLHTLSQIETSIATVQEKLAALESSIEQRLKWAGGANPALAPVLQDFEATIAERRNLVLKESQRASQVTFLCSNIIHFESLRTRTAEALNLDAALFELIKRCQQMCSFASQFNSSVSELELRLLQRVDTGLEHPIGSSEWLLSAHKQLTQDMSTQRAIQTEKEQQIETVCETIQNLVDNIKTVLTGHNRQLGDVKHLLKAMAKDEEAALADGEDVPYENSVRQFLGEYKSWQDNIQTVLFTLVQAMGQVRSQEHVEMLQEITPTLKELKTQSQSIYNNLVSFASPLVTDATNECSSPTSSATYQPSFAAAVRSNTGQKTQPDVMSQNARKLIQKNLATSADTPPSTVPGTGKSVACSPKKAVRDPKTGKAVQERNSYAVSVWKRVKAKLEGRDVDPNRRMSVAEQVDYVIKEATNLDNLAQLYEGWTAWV", "assay": "Inhibition of SMG1 in human HeLa cells lysate at 10 uM pre incubated for 15 mins followed by ATP acyl phosphate probe addition and measured after 10 mins by LC-MS/MS analysis relative to control", "format": "subcellular", "settings": "time 25.0 min"}, "[12]": {"target": "T1, Mitogen-activated protein kinase kinase kinase 20", "assay": "Inhibition of ZAK in human HeLa cells lysate at 2 uM pre incubated for 15 mins followed by ATP acyl phosphate probe addition and measured after 10 mins by LC-MS/MS analysis relative to control", "format": "subcellular", "settings": "time 25.0 min"}, "[13]": {"assay": "Inhibition of MAP3K2/3 in human HeLa cells lysate at 2 uM pre incubated for 15 mins followed by ATP acyl phosphate probe addition and measured after 10 mins by LC-MS/MS analysis relative to control", "settings": "25 min, condition cancer"}, "[14]": {"assay": "Cardiotoxicity in C57Bl/6 mouse assessed as vasculature instability in heart at 50 mg/kg, ip for 14 days by TUNEL assay", "format": "toxicity, organism-based", "settings": "in vivo, 336 h, time 14 day", "procedure,_shortened": "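Mice were dosed i.p. at 50 mg/kg over 14 days. Heart sections from treated and control mice were stained by immunofluorescence for CD31 and by TUNEL, with DNase-treated sections as the TUNEL positive control.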"}, "[15]": {"assay": "Toxicity in C57Bl/6 mouse assessed as effect on injection site at 50 mg/kg, ip for 14 days", "format": "organism-based", "settings": "in vivo, 336 h, time 14 day"}}, "data": [{"compound": "CCOc1cc(N2CCC(O)CC2)ccc1Nc1ncc2c(n1)N(C)c1ccccc1C(=O)N2C", "values": [{"measurement": "IC50", "setting": "[1]", "result": "> 50", "unit": "µM"}, {"measurement": "IC50", "setting": "[2]", "result": "> 50", "unit": "µM"}, {"measurement": "IC50", "setting": "[3]", "result": "> 50", "unit": "µM"}, {"measurement": "IC50", "setting": "[4]", "result": "> 50", "unit": "µM"}, {"measurement": "inhibition", "setting": "[5]", "result": 18, "unit": "%"}, {"measurement": "inhibition", "setting": "[6]", "result": 23.1, "unit": "%"}, {"measurement": "inhibition", "setting": "[7]", "result": 5.5, "unit": "%"}, {"measurement": "inhibition", "setting": "[8]", "result": 37.2, "unit": "%"}, {"measurement": "inhibition at 50 µM", "setting": "[9]", "result": 13.9, "unit": "%"}, {"measurement": "inhibition", "setting": "[10]", "result": 11.2, "unit": "%"}, {"measurement": "inhibition", "setting": "[11]", "result": 3.9, "unit": "%"}, {"measurement": "inhibition", "setting": "[12]", "result": 31.5, "unit": "%"}, {"measurement": "inhibition at 2 µM", "setting": "[13]", "result": -2.1, "unit": "%"}, {"measurement": "Activity", "setting": "[14]", "result": "Non-Toxic"}, {"measurement": "Activity", "setting": "[15]", "result": "Non-Toxic"}]}]}
